Bioassay records (PubChem)
DENV2 CPE – inhibitors of DENV2 cytopathic effect; DENV2-infected cells, cytopathic effect rescue, plate reader; CPE inhibition, % at 9.99 µM; 350,000 tested, 1.7% active; in the data active = CPE inhibition above about 20%, passing the limit was not always enough; inconclusive = no clear call, values can overlap the other calls; tested in BHK-21 cells;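 note: 0% = median of neutral control wells and 100% = median of positive control wells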
PfHsp90 set2 – growth inhibition of yeast expressing Plasmodium Hsp90; 310,000 tested, 0.32% active; AID 504621; S. cerevisiae expressing PfHsp90, BacTiter-Glo ATP, 48 h; yeast lacking PDR1 and PDR3 efflux regulators; inhibition, % at 9.4 µM;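 active = every replicate shows inhibition above about 80%, whatever the replicate mean, limit read from the data; inconclusive = mean inhibition reaches the set limit but some replicate falls short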;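 note: 0% = DMSO neutral controls and 100% = 20 µM radicicol positive controls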
Ecoli rRNA inh – inhibits bacterial ribosomal RNA function over humanized ribosomes; E. coli WT GFP vs humanized-ribosome RFP mutants, fluorescence, 24 h; hits give low values; DMSO median 0, no signal -100; 350,000 tested, 1.6% active; GFP signal change (wild-type ribosome), % (no concentration beside the values);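 active = significant combined selectivity score with lowered wild-type GFP, culture density cut under 30%, mutant RFP and density less affected; inactive = any of these conditions unmet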
S100A4 inh HTS – S100A4-myosin IIA interaction inhibition; S100A4/TAMRA-MyoIIA peptide fluorescence polarization; inhibition, % at 10.7 µM; 360,000 tested, 0.14% active;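 active = mean inhibition of at least 70% across replicates, with every replicate also reaching that level; inconclusive = mean inhibition reaches 70% but some replicates fall short; inactive = mean inhibition below 70%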
Target sequence (P26447 whole entry, looked up): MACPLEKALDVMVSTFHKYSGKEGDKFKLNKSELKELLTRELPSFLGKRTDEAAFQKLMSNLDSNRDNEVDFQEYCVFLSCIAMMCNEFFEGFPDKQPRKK
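Material: S100A4 monomer protein | Medium: HEPES pH 7.2 with CaCl2, KCl, NaCl, DTT, Triton | Reagent: Labelled myosin peptide probe, 5 nM | Doses: One dose per compound | Times: 5 min incubation before reading | Benchmarks: Neutral control DMSO, positive control TFP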
MLL AF4-AF9 inh – blocks AF4 peptide binding to human AF9; AID 651704; AlphaScreen, biotin-AF4 peptide binding to FLAG-AF9; inhibition, % at 10 µM; 350,000 tested, 0.47% active; P42568;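 active = every replicate reaching a set inhibition limit, whatever the replicate mean, cut at about 25% in these data; inconclusive = mean inhibition reaches that limit but some replicates miss it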;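 note: 0% = plate neutral control median and 100% = total signal loss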
Cneo AK release – causes C. neoformans cell lysis. adenylate kinase release luminescence, 4 h; normalised: neutral wells 0, clomiphene wells 100. lysis activity, % at 15 µM. 360,000 tested, 0.2% active. AID 651654;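 active = mean lysis activity across replicates of at least 80%, whatever share of replicates individually reach that level; inactive = mean lysis activity below 80%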
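Material: C. neoformans cells | Amount: Yeast cell density of 5 × 10^6 cells/mL | Medium: Fresh YPD growth medium | Dosing: Single dose | Times: Static 4 h at 37 °C with compound, 1 h detection | Detection: AK luminescence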
* marks the source's active call; other numbers are inactive results; ? = inconclusive; / = not tested or not shown. Sampled rows, rich in hits. Any-hit rate of the full collection: about 3.2%.

SMILES | DENV2 CPE | PfHsp90 set2 | Ecoli rRNA inh | S100A4 inh HTS | MLL AF4-AF9 inh | Cneo AK release
COc1ccc(O)c(C(=O)c2cc(C#N)c(=O)n(-c3ccc(Cl)cc3)c2)c1 | -1 | -19 | 1 | -4 | 29* | /
CC1=NOC(=O)/C1=C\c1ccc(-c2ccc(Br)cc2)o1 | -9 | 105* | -10 | 11 | 1 | /
CN(C)CC(=O)Nc1ccc2c(c1)[C@H]1C[C@H](CC(=O)N3CCOCC3)O[C@H](CO)[C@H]1O2 | 4 | / | 6 | / | / | 0
CCOC(=O)N1CCN(CCC(=O)Nc2ccc(Br)c(C)c2)CC1 | 1 | / | -23* | 0 | 2 | /
COC(=O)[C@]1(C)N[C@H](CN(C)S(=O)(=O)c2ccc(C(C)(C)C)cc2)[C@@H]2C(=O)N(C)C(=O)[C@@H]21 | -7 | 6 | -25* | -5 | 4 | 2
Cc1nc2c(C)cccn2c1/C(O)=C1\C(=O)C(=O)N(CCN(C)C)C1c1cccs1 (configuration not stated) | 1 | 8 | -26* | 2 | 2 | -1
CC(=O)C1=C(c2ccccc2)OC(N)=C(C#N)C1c1ccccc1C (configuration not stated) | 7 | 4 | -33* | 0 | 3 | /
COc1ccc2c3c([nH]c2c1)[C@@H](CO)N(C(=O)Nc1ccc(F)cc1)CC31CN(CC2CC2)C1 | / | / | 1 | / | / | /
O=C(Nc1ccc(OC(F)F)c(Cl)c1)c1cccc(OC(F)F)c1 | / | 6 | / | / | / | 1
CCN(CC)S(=O)(=O)c1cccc(NC(=O)c2cncc(Br)c2)c1 | 6 | 0 | / | -2 | 1 | /
CN(C)Cc1c(O)ccc2ccccc12 | -4 | 1 | -51 | -11 | 31* | /
CC12CCC3c4ccc(OCCCO)c([N+](=O)[O-])c4CCC3C1CCC2=O (configuration not stated) | 43* | / | -53 | 1 | 11 | /
O=C(Nc1ccc(C(=O)N2CCCC2)cc1)C1CCCC1 | ? | -3 | 22 | 22 | -3 | 2
Cc1noc(C)c1NC(=O)Nc1ccc2c(c1)C(=O)N([C@@H](C)CO)C[C@H](C)[C@H](CN(C)CC1CC1)O2 | -2 | / | 4 | -3 | -3 | 25
Cc1noc(C)c1S(=O)(=O)N(C)C[C@H]1OCCCC[C@H](C)Oc2ccc(NS(=O)(=O)c3ccc(F)cc3)cc2C(=O)N([C@H](C)CO)C[C@@H]1C | -11 | / | -1 | / | / | 36
Cc1ccc([C@H]2C[C@@H](n3cc(-c4ccc(F)cc4)nn3)[C@H](O)CN2C(=O)c2cccs2)cc1 | 32* | / | -6 | -2 | -2 | /
O=C(Nc1ccc(F)c(Cl)c1)c1cc(C2CCCN(S(=O)(=O)c3ccccc3)C2)on1 (configuration not stated) | 6 | / | -5 | -6 | -1 | 0
C[C@@H]1CN([C@@H](C)CO)C(=O)Cc2cc(NC(=O)Nc3ccc(F)cc3)ccc2O[C@@H]1CN(C)C(=O)Nc1ccccc1 | ? | / | 4 | 11 | 2 | 1
CCOC(=O)c1nc(N)c(C(=O)OCC)[nH]1 | / | -1 | / | / | / | 2
N/C(Cc1ccc(Cl)cc1Cl)=N\OC(=O)c1ccc(Br)o1 | 1 | 98* | -22* | -12 | 0 | -5
O=C(NCC[C@H]1CC[C@H](NS(=O)(=O)c2ccc(F)cc2)[C@@H](CO)O1)c1ccc2c(c1)OCO2 | 4 | / | -7 | -3 | -3 | 102*
Cc1nc([N+](=O)[O-])c(Br)n1CC(=O)c1ccc(F)cc1 | 11 | -10 | -33* | -1 | -5 | /
O=C(O)CC1(CC(=O)NCc2ccc(-c3cccs3)cc2)CCCCC1 | -1 | -7 | -20* | -1 | / | -3
COC(=O)c1c(-c2ccc(SC)cc2)sc2ccc(OC)cc12 | 0 | -6 | -12 | -11 | 1 | -4
